Legend:
[1] = substrate: CN1CC=C(Cc2ccccc2)CC1; experiment: (§1) Tested against Monoamine oxidase B enzyme from bovine liver mitochondria
How it was run: (§2)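 Bovine liver mitochondrial MAO-B, 0.05 unit/mL (unit = 1 μmol benzylamine→benzaldehyde per min; equivalent to 3.7 nmol protein), incubated at 37 °C in 0.1 M sodium phosphate pH 7.4. Reaction started by substrate addition, final 0.1–3.0 mM. Product formation monitored spectrophotometrically, initial rates taken 30–180 s after enzyme addition. Apparent Vmax and KM from double reciprocal plot.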

[2] = substrate: CN1CC=C(OC(=O)N(C)C)CC1; experiment: as §1; how it was run: as §2
[3] = substrate: CN1CC=C(OC(=O)N(C)c2ccccc2)CC1; experiment: as §1; how it was run: as §2
[4] = substrate: CN1CC=C(Oc2ccccc2)CC1; experiment: as §1; how it was run: as §2
[5] = substrate: CN1CC=C(Sc2ccccc2)CC1; experiment: as §1; how it was run: as §2

B1: Amine oxidase [flavin-containing] B (Bos taurus) (protein)
chain: MSSKCDVVVVGGGISGMAAAKLLHDSGLNVIVLEARDRVGGRTYTLRNQKVKYVDLGGSYVGPTQNHILRLSKELGLETYKVNEVERLIHHTKGKSYPFRGSFPSVWNPITYLDHNNLWRTMDDMGREIPSDAPWKAPLAEQWDLMTMKELLDKICWTESSKQLAILFVNLCVTAEIHEVSALWFLWYVKQCGGTTRIFSTSNGGQERKFVGGSGQVSERIMDLLGDRVKLERPVIHIDQTGENVLVETLNHELYEAKYVISAVPPVLGMKIHFNPPLPMMRNQLITRVPLGSVIKSIVYYKEPFWRNMDYCGSMIIEGEEAPVAYALDDTKPDGSYPAIIGFILAHKARKLARLTKEERLKKLCDLYAKVLGSQEALHPVHYEEKNWCEEQYSGGCYTSYFPPGIMTQYGRVLRQPVGRIYFAGTETATHWSGYMEGAVEAGERAAREILHAMGKIPEDEIWLPEPESVDVPAKPITTTFLQRHLPSVPGLLKLIGLTTIFSATALGFLAHKRGLLVRI
Km [1]: 83 µM | Vmax [1]: 0.222 µM/min | Km [2]: 7100 µM | Vmax [2]: 0.401 µM/min | Km [3]: 3850 µM | Vmax [3]: 0.255 µM/min | Km [4]: 234 µM | Vmax [4]: 0.161 µM/min | Km [5]: 80 µM | Vmax [5]: 0.274 µM/min
